Measurements as given in PMC10520345 (Current Research in Microbial Sciences, 2023).

Legend:
CV-A10 [1] = assay: Plaque reduction assay, CV-A10 in RD cells; type: cell-based, Coxsackievirus A10; conditions: read-out: IC50 against CV-A10 in plaque reduction assay
Procedure, shortened: (§1)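 Confluent RD or Vero monolayers were infected with coxsackievirus for 1 h. The inoculum was replaced by DMEM overlay with 1.2% Avicel, 2% FBS and varying test compound concentrations. After 2–3 days, plaques were fixed with 4% formaldehyde, stained with 0.5% crystal violet and counted, and IC50 was calculated. Data are means ± SD.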

CV-A10 [2] = assay: Plaque reduction assay, CV-A10 in Vero cells; type: cell-based, Coxsackievirus A10; conditions: read-out: IC50 against CV-A10 in plaque reduction assay
Procedure, shortened: as §1

CV-A16 = assay: Plaque reduction assay, CV-A16; type: cell-based, Coxsackievirus A16; conditions: read-out: IC50 against CV-A16 in plaque reduction assay
Procedure, shortened: as §1

CV-A6 = assay: Plaque reduction assay, CV-A6; type: cell-based, Coxsackievirus A6; conditions: read-out: IC50 against CV-A6 in plaque reduction assay
Procedure, shortened: as §1

CV-A7 = assay: Plaque reduction assay, CV-A7; type: cell-based, Coxsackievirus A7; conditions: read-out: IC50 against CV-A7 in plaque reduction assay
Procedure, shortened: as §1

IC50 (CV-A10 [1]): 240 ± 40 nM | IC50 (CV-A10 [2]): 1690 ± 620 nM | IC50 (CV-A16): 180 ± 20 nM | IC50 (CV-A6): 220 ± 20 nM | IC50 (CV-A7): 210 ± 50 nM
SMILES: CC(C)C[C@H](NC(=O)OCc1ccccc1)C(=O)N[C@@H](CC1CCNC1=O)C(O)S(=O)(=O)O (some centres unmarked) [GC376]
